# Key:
# [1] = target: T1, Growth hormone secretagogue receptor type 1 (Homo sapiens, UniProt Q92847); test: Agonist activity at human GRLN receptor expressed in HEK293 cells assessed as calcium binding by Ca2+ bioluminescence aequorin assay; format: functional, cell-based
# Method in brief: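 HEK-293 cells expressing human GRLN. Ca2+ bioluminescence read out by aequorin. Duplicate samples, maximum tolerated interassay variability ±10%. Full agonism defined as maximal response >70% of that of octanoylated human ghrelin.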
# [2] = test system: Cynomolgus monkey; test: AUC (0 to infinity) in cynomolgus monkey at […], po; details: in vivo
# [3] = target: Cytochrome P450 2C9 (Homo sapiens, UniProt P11712); test: Inhibition of human CYP2C9; format: ADME
# [4] = Cmax in cynomolgus monkey at 8 mg/kg, po; format: ADME, organism-based, Macaca fascicularis; set-up: dose 8 mg/kg, route oral; details: in vivo
# [5] = Cmax in Sprague-Dawley rat at 8 mg/kg, po; format: ADME, organism-based; set-up: dose 8 mg/kg, route oral; details: in vivo
# Method in brief: (§1)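 Male Sprague−Dawley rats (250 ± 20 g), 3 per compound in a single experiment, gavage 8 mg/kg in physiological saline. Blood taken at 12 time points over 6 h into K3EDTA tubes. Plasma stored at −20 °C, assayed by LC-MS/MS, noncompartmental analysis.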
# [6] = test system: Cynomolgus monkey; test: Oral bioavailability in cynomolgus monkey at […]; details: in vivo
# [7] = Volume of distribution at steady state in Sprague-Dawley rat at 2 m/kg, iv; format: ADME, organism-based; details: in vivo, read-out: Vdss
# [8] = Permeability across mucosal to serosal side in human Caco2 cells; format: ADME, cell-based; details: Caco-2, read-out: permeability
# [9] = Volume of distribution at steady state in cynomolgus monkey at 0.5 mg/kg, iv; details: in vivo, read-out: Vdss
# [10] = target: Cytochrome P450 3A4 (Homo sapiens, UniProt P08684); test: Inhibition of human CYP3A4; format: ADME
# [11] = Elimination half life in Sprague-Dawley rat at 2 m/kg, iv; format: ADME, organism-based; details: in vivo, read-out: beta t1/2
# [12] = Permeability across serosal to mucosal side human Caco2 cells; format: ADME, cell-based; details: Caco-2, read-out: permeability
# [13] = target: Cytochrome P450 2D6 (Homo sapiens, UniProt P10635); test: Inhibition of human CYP2D6; format: ADME
# [14] = Clearance in Sprague-Dawley rat at 2 m/kg, iv; format: ADME, organism-based; details: in vivo
# [15] = target: T2, Cytochrome P450 1A2 (Homo sapiens, UniProt P05177); test: Inhibition of human CYP1A2; format: ADME
# T2 sequence (P05177 whole entry): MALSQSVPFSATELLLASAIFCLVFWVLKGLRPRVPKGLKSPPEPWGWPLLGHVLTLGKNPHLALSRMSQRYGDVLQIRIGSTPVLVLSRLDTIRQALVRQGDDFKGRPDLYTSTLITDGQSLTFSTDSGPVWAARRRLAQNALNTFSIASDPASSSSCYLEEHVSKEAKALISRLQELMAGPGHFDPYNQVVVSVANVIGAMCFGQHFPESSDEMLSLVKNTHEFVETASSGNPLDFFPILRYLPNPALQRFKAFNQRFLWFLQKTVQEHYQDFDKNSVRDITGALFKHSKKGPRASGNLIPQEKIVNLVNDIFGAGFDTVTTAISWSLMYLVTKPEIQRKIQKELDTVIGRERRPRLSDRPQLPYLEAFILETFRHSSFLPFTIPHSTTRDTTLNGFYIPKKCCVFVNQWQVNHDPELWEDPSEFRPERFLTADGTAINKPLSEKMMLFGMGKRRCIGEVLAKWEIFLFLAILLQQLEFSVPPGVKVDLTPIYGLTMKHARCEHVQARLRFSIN
# [16] = Elimination half life in cynomolgus monkey at 0.5 mg/kg, iv; details: in vivo, read-out: beta t1/2
# [17] = Clearance in cynomolgus monkey at 0.5 mg/kg, iv; details: in vivo
# [18] = Half life in human liver microsomes; format: ADME, Microsome
# [19] = AUC (0 to infinity) in Sprague-Dawley rat at 8 mg/kg, po; format: ADME, organism-based; set-up: time infinity, dose 8 mg/kg, route oral; details: plasma; method in brief: as §1
# [20] = Drug metabolism in rat liver microsomes after 15 mins; format: ADME, Microsome; details: read-out: Drug metabolism
# [21] = test system: Rattus norvegicus; test: Induction of gastric emptying in overnight-fasted iv dosed Wistar rat measured after 15 mins by […] analysis; format: functional, organism-based, Stomach
# Method in brief: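 Overnight-fasted male Wistar rats (200 ± 20 g), N = 5 per point. Compound given IV in 9% 2-hydroxypropyl-β-cyclodextrin together with an oral 2% methylcellulose meal containing 0.05% phenol red (2 mL). Sacrifice 15 min later; phenol red left in stomach read at 560 nm. […] Metoclopramide positive control at 10 mg/kg IV.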
# [22] = target: Cytochrome P450 2C19 (Homo sapiens, UniProt P33261); test: Inhibition of human CYP2C19; format: ADME
# [23] = Oral bioavailability in Sprague-Dawley rat at 8 mg/kg; details: in vivo
# [24] = target: T1, Growth hormone secretagogue receptor type 1; test: Displacement of [125I-His9]-ghrelin from human GRLN receptor by radioligand binding assay
# Method in brief: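 Competitive binding on isolated membranes expressing GRLN, with 125I-His-9 octanoylated ghrelin as radioligand.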
# [25] = target: motilin receptor (Homo sapiens) (UniProt O43193); test: Selectivity ratio of EC50 for human motilin receptor to EC50 for human GRLN receptor
# [26] = Drug excretion in Sprague-Dawley rat assessed as unchanged recovery in feces at 6 mg/kg, iv measured after 30 mins; details: faeces
# [27] = Dissociation constant, pKa of the compound; format: physicochemical
# [28] = test system: Salmonella typhimurium; test: Induction of mutagenicity in Salmonella Typhimurium up to 5000 ug/plate by Ames test; format: toxicity, organism-based; details: salmonella enterica subsp. enterica serovar typhimurium
# Method in brief: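 Ames test run up to 5000 μg/plate.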
# T1 sequence (Q92847 whole entry): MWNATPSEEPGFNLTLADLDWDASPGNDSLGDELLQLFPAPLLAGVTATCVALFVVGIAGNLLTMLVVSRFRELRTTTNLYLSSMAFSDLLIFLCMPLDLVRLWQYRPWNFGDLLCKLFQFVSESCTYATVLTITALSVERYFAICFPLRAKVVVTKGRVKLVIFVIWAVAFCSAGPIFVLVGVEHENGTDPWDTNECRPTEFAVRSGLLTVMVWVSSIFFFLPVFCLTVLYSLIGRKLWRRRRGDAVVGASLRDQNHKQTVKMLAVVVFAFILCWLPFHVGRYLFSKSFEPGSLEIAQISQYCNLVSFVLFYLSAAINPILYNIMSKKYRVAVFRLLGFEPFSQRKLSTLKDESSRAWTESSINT
# Sequence of Cytochrome P450 2C9 (P11712 whole entry): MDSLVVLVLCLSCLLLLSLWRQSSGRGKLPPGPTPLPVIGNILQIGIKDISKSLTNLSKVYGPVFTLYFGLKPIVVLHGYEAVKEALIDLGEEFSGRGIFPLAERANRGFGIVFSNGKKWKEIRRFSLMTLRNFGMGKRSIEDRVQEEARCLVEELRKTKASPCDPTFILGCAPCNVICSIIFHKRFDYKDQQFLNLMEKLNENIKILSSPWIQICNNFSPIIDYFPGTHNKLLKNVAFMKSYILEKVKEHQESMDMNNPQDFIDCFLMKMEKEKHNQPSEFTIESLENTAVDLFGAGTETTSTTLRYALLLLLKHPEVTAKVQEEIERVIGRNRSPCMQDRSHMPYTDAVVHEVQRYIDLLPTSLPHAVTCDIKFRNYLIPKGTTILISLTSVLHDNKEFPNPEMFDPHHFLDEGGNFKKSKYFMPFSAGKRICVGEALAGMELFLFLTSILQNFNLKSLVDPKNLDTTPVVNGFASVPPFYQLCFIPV
# Sequence of Cytochrome P450 2D6 (P10635 whole entry): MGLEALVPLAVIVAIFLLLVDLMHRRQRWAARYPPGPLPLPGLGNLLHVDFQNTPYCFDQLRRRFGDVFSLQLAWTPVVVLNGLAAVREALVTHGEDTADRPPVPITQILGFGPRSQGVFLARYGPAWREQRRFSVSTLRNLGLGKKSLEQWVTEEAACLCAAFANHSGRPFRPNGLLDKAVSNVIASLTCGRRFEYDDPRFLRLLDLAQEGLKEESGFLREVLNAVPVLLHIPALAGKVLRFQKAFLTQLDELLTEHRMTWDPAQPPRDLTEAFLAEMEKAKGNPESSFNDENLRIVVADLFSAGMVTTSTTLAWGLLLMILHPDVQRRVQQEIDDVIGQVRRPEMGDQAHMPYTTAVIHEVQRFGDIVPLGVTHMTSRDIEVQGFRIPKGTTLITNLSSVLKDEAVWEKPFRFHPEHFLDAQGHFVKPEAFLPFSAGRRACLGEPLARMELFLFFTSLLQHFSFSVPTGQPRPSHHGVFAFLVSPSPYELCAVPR
# Sequence of Cytochrome P450 2C19 (P33261 whole entry): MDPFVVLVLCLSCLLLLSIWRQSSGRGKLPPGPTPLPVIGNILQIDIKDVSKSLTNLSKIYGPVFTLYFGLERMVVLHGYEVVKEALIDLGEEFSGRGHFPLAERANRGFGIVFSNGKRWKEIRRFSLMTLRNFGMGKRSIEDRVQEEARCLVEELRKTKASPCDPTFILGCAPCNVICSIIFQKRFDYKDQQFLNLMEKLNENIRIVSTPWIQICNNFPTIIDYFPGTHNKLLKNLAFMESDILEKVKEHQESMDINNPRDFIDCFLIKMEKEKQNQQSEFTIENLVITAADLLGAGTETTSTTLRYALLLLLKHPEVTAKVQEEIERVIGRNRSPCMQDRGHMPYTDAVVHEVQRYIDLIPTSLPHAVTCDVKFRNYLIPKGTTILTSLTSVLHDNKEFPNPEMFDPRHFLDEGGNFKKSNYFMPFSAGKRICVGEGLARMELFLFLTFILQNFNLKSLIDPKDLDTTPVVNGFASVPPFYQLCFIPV
# Sequence of Cytochrome P450 3A4 (P08684 whole entry): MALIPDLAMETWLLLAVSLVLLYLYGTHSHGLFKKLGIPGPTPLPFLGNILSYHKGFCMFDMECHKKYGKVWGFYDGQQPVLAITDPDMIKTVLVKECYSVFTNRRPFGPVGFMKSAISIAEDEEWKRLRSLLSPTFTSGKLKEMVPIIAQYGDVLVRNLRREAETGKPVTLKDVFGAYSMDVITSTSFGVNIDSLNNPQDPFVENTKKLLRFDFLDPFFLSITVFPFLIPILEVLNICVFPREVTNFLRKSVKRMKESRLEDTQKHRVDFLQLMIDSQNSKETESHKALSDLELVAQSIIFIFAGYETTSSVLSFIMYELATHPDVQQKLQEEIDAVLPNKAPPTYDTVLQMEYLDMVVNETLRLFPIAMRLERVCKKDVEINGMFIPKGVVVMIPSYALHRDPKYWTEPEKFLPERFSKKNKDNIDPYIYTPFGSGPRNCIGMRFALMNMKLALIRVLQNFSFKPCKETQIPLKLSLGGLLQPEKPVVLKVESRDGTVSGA
EC50 [1] [nM],AUC [2] [µM·min],IC50 [3] [µM],Cmax [4] [nM],Cmax [5] [nM],F [6] [%],Papp A→B [8] [×10⁻⁶ cm/s],IC50 [10] [nM],Papp B→A [12] [×10⁻⁶ cm/s],IC50 [13] [µM],IC50 [15] [µM],AUC(0-inf) [19] [µM·h],metabolised at […] [20] [%],EC50 [21] [mg/kg],IC50 [22] [µM],bioavailability [23] [%],Ki [24] [nM],Compound,other results
27,10.3,> 100,90,900,7,19.8,1200,12.5,31,> 100,1.67,54,1.2,> 100,36,2.6,C[C@@H]1C(=O)N[C@H](Cc2ccc(F)cc2)C(=O)NCCCc2ccc(F)cc2OCCN[C@@H](C2CC2)C(=O)N1C,Vd [7]: 1.8 L/kg; Vd [9]: 0.66 L/kg; half-life [11]: 44 min; clearance [14]: 28 mL/min/kg; half-life [16]: 29 min; clearance [17]: 20 mL/min/kg; half-life [18]: 41 min
134,,,,,,,,,,,,,,,,86,CCC[C@@H]1NCCOc2ccccc2/C=C/CNC(=O)[C@@H](Cc2ccccc2)NC(=O)CN(C)C1=O,Ratio EC50 [25]: > 100
29,75.4,66,1400,390,24,15,2400,14,84,> 100,1.37,68,0.91,> 100,24,16,C[C@@H]1CN[C@@H](C2CC2)C(=O)N(C)[C@H](C)C(=O)N[C@H](Cc2ccc(F)cc2)C(=O)NCCCc2ccccc2O1.Cl.O [ULIMORELIN HYDROCHLORIDE],dose excreted at 0.5 h [26]: 95%; pKa [27]: 7.17; Activity [28]: Non-toxic
